pEC50: −log10 of the molar value. ≈ marks a conversion by molar mass, not a printed value. Calls of active or inactive are those of the source. No cut-off for these calls is given here.
Experiments:
Candida albicans = test: Antifungal activity against Candida albicans CMCC (F) 98001 after 24 hrs by twofold microdilution broth method; type: functional; conditions: CMCC (F) 98001, 24 h
Method in brief: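 Strain CMCC(F) 98001 grown in Sabouraud dextrose broth at 25 °C; inoculum diluted in SDB to 10^6 CFU. Compounds from 20,000 µg/ml DMSO stocks, twofold serial dilution across ten wells, with medium-only and organism-only controls. Incubated 24 h. MIC read by eye as the lowest concentration with no visible growth. Three replicates.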

[1] = Cytotoxicity against rat IEC-6 cells assessed as cell survival at 10 uM after 72 hrs by MTT assay relative to control; type: cell-based; conditions: read-out: Survival
Method in brief: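 IEC-6 intestinal epithelial cells were exposed to each compound at a fixed 10 µM for 72 h alongside an untreated blank control. Viability was read by MTT reduction and expressed as survival rate (SR). Compounds with SR between 70% and 100% were classed as noncytotoxic or hypocytotoxic.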

Escherichia coli = test: Antibacterial activity against clinical isolate of Escherichia coli after 24 hrs by twofold microdilution broth method; type: functional
Method in brief: (§1)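 Clinical isolates grown in Mueller-Hinton broth at 37 °C; inoculum diluted in MHB to 10^6 CFU. Compounds from 20,000 µg/ml DMSO stocks, twofold serial dilution across ten wells, with medium-only and organism-only controls. Incubated 24 h in ambient air. MIC taken as the lowest concentration with no visible growth by eye. Three replicates.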

Staphylococcus aureus = test: Antibacterial activity against clinical isolate of Staphylococcus aureus after 24 hrs by twofold microdilution broth method; type: functional; method in brief: as §1
[2] = Induction of XBP1 promoter DNA activation in rat IEC-6 cells after 48 hrs by dual luciferase reporter gene assay; type: cell-based; conditions: IEC-6, 48 h
IEC-6 = test: Induction of XBP1 promoter DNA activation in rat IEC-6 cells at 10 uM after 48 hrs by dual luciferase reporter gene assay relative to control; type: cell-based
Mus musculus [3] = test: Antiulcerogenic activity in DSS-induced acute ulcerative colitis C57BL/6J mouse model assessed as recovery of polar arrangement of IEC cells at 150 mg/kg, po qd administered for 7 days by microscopic analysis; type: functional, organism-based
Method in brief: (§2)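 Colitis induced by DSS in C57BL/6J mice. Agents given orally each day: test agents at 150 mg/kg as a suspension in 0.5% CMC-Na; sulfasalazine at 500 mg/kg. At study end, colon tissue was H&E stained and examined by light microscopy at ×100 for mucosal structure, epithelial cell arrangement, crypt damage, inflammatory infiltration and ulceration.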

Mus musculus [4] = test: Antiulcerogenic activity in DSS-induced acute ulcerative colitis C57BL/6J mouse model assessed as decrease in body weight at 150 mg/kg, po qd administered for 7 days (reference value: 23.96%); type: functional; design: scale not given: the % may be the effect or the level left
Mus musculus [5] = test: Antiulcerogenic activity in DSS-induced acute ulcerative colitis C57BL/6J mouse model assessed as regular arrangement of IEC cells at 150 mg/kg, po qd administered for 7 days by microscopic analysis; type: functional, organism-based; method in brief: as §2
Mus musculus [6] = test: Antiulcerogenic activity in DSS-induced acute ulcerative colitis C57BL/6J mouse model assessed as colon macroscopic damage index at 150 mg/kg, po qd administered for 7 days (reference value: 4.13 +/- 0.78); type: functional
Mus musculus [7] = test: Inhibition of DSS-induced acute ulcerative colitis C57BL/6J mouse model at 150 mg/kg, po qd administered for 7 days relative to control; type: functional; conditions: 168 h
Mus musculus [8] = test: Antiulcerogenic activity in DSS-induced acute ulcerative colitis C57BL/6J mouse model assessed as colon contracture at 150 mg/kg, po qd administered for 7 days (reference value: 41.87%); type: functional
Mus musculus [9] = test: Antiulcerogenic activity in DSS-induced acute ulcerative colitis C57BL/6J mouse model assessed as disappearance of inflammatory edema at 500 mg/kg, po qd administered for 7 days by microscopic analysis; type: functional, organism-based; method in brief: as §2
Mus musculus [10] = test: Antiulcerogenic activity in DSS-induced acute ulcerative colitis C57BL/6J mouse model assessed as colon macroscopic damage index at 500 mg/kg, po qd administered for 7 days (reference value: 4.13 +/- 0.78); type: functional
Mus musculus [11] = test: Antiulcerogenic activity in DSS-induced acute ulcerative colitis C57BL/6J mouse model assessed as colon contracture at 500 mg/kg, po qd administered for 7 days (reference value: 41.87%); type: functional
Mus musculus [12] = test: Inhibition of DSS-induced acute ulcerative colitis C57BL/6J mouse model at 500 mg/kg, po qd administered for 7 days relative to control; type: functional; conditions: 168 h
Mus musculus [13] = test: Antiulcerogenic activity in DSS-induced acute ulcerative colitis C57BL/6J mouse model assessed as decrease in body weight at 500 mg/kg, po qd administered for 7 days (reference value: 23.96%); type: functional; design: scale not given: the % may be the effect or the level left

Compound | MIC (Candida albicans) | viability at 72 h, 10 µM [1] | MIC (Escherichia coli) | MIC (Staphylococcus aureus) | also measured
CCOC(=O)CCCCCCCc1c2[n+](cc3c(OC)c(OC)ccc13)CCc1cc(OC)c(OC)cc1-2.[Cl-] | 62.5 µg/mL | 70 to 100% | 250 µg/mL | 7.81 µg/mL | 
CCOC(=O)Cc1c2[n+](cc3c(OC)c(OC)ccc13)CCc1cc(OC)c(OC)cc1-2.[Cl-] | > 250 µg/mL | 70 to 100% | > 250 µg/mL | 250 µg/mL | 
COc1cc2c(cc1OC)-c1c(C(=O)NCc3ccccc3)c3ccc(OC)c(OC)c3c(=O)n1CC2 | > 250 µg/mL | 70 to 100% | > 250 µg/mL | > 250 µg/mL | pEC50 [2]: 6.08; fold change (FC) (IEC-6): 1.2
C[C@H]1COc2c(N3CCN(C)CC3)c(F)cc3c(=O)c(C(=O)O)cn1c23.C[C@H]1COc2c(N3CCN(C)CC3)c(F)cc3c(=O)c(C(=O)O)cn1c23.O [LEVOFLOXACIN] | > 250 µg/mL |  | < 1.95 µg/mL | < 1.95 µg/mL | 
CCOC(=O)c1c2[n+](cc3c(OC)c(OC)ccc13)CCc1cc(OC)c(OC)cc1-2.[Cl-] | > 250 µg/mL | 70 to 100% | > 250 µg/mL | > 250 µg/mL | 
CCOC(=O)CCCCCCc1c2[n+](cc3c(OC)c(OC)ccc13)CCc1cc(OC)c(OC)cc1-2.[Cl-] | 125 µg/mL | 70 to 100% | > 250 µg/mL | 15.6 µg/mL | 
CCCCCNC(=O)c1c2n(c(=O)c3c(OC)c(OC)ccc13)CCc1cc(OC)c(OC)cc1-2 | > 250 µg/mL | 70 to 100% | > 250 µg/mL | > 250 µg/mL | pEC50 [2]: 6.00; fold change (FC) (IEC-6): 1.21
CCCNCc1c2n(c(=O)c3c(OC)c(OC)ccc13)CCc1cc(OC)c(OC)cc1-2 | > 250 µg/mL | 70 to 100% | > 250 µg/mL | > 250 µg/mL | 
CCOC(=O)CCCCCc1c2[n+](cc3c(OC)c(OC)ccc13)CCc1cc(OC)c(OC)cc1-2.[Cl-] | > 250 µg/mL | 70 to 100% | > 250 µg/mL | 62.5 µg/mL | 
CCCCNC(=O)c1c2n(c(=O)c3c(OC)c(OC)ccc13)CCc1cc(OC)c(OC)cc1-2 | > 250 µg/mL | 70 to 100% | > 250 µg/mL | > 250 µg/mL | 
COc1cc2c(cc1OC)-c1cc3ccc(OC)c(OC)c3c[n+]1CC2.[Cl-] [PALMATINE CHLORIDE] | > 250 µg/mL | 70 to 100% | > 250 µg/mL | 250 µg/mL | 
CCCCNCc1c2n(c(=O)c3c(OC)c(OC)ccc13)CCc1cc(OC)c(OC)cc1-2 | > 250 µg/mL | 70 to 100% | > 250 µg/mL | > 250 µg/mL | 
CCCCCCCNCc1c2n(c(=O)c3c(OC)c(OC)ccc13)CCc1cc(OC)c(OC)cc1-2 | > 250 µg/mL | 70 to 100% | > 250 µg/mL | 125 µg/mL (≈ 253 µM) | 
COc1cc2c(cc1OC)-c1c(C(C)=O)c3ccc(OC)c(OC)c3c[n+]1CC2.[Cl-] | > 250 µg/mL | 70 to 100% | > 250 µg/mL | > 250 µg/mL | 
CCCNC(=O)c1c2n(c(=O)c3c(OC)c(OC)ccc13)CCc1cc(OC)c(OC)cc1-2 | > 250 µg/mL | 70 to 100% | > 250 µg/mL | > 250 µg/mL | 
COc1cc2c(cc1OC)-c1cc3ccc(OC)c(OC)c3c(=O)n1CC2 | > 250 µg/mL | 70 to 100% | > 250 µg/mL | > 250 µg/mL | 

Compound | MIC (Candida albicans) | viability at 72 h, 10 µM [1] | MIC (Escherichia coli) | MIC (Staphylococcus aureus) | also measured
COc1cc2c(cc1OC)-c1c(C(=O)O)c3ccc(OC)c(OC)c3c(=O)n1CC2 | > 250 µg/mL | 70 to 100% | > 250 µg/mL | > 250 µg/mL | 
CCOC(=O)CCCCc1c2[n+](cc3c(OC)c(OC)ccc13)CCc1cc(OC)c(OC)cc1-2.[Cl-] | > 250 µg/mL | 70 to 100% | > 250 µg/mL | 125 µg/mL | 
CCCCC(=O)c1c2[n+](cc3c(OC)c(OC)ccc13)CCc1cc(OC)c(OC)cc1-2.[Cl-] | > 250 µg/mL | 70 to 100% | > 250 µg/mL | 125 µg/mL | pEC50 [2]: 6.47; fold change (FC) (IEC-6): 1.29
CCOC(=O)CCCc1c2[n+](cc3c(OC)c(OC)ccc13)CCc1cc(OC)c(OC)cc1-2.[Cl-] | > 250 µg/mL | 70 to 100% | > 250 µg/mL | 125 µg/mL | 
COc1cc2c(cc1OC)-c1c(C=O)c3ccc(OC)c(OC)c3c(=O)n1CC2 | > 250 µg/mL | 70 to 100% | > 250 µg/mL | > 250 µg/mL | Activity (Mus musculus [3]): Active; Activity (Mus musculus [4]): 5.92%; pEC50 [2]: 6.87; fold change (FC) (IEC-6): 1.41; Activity (Mus musculus [5]): Active; Activity_index (Mus musculus [6]): 2.25; inhibition in vivo at 150 mg/kg (Mus musculus [7]): 63.2%; Activity (Mus musculus [8]): 29.24%
O=C(O)c1cc(/N=N/c2ccc(S(=O)(=O)Nc3ccccn3)cc2)ccc1O [SULFASALAZINE] |  |  |  |  | Activity (Mus musculus [9]): Active; Activity_index (Mus musculus [10]): 3.13; Activity (Mus musculus [11]): 28.22%; inhibition in vivo at 500 mg/kg (Mus musculus [12]): 55.2%; Activity (Mus musculus [13]): 6.01%
CCC(=O)c1c2[n+](cc3c(OC)c(OC)ccc13)CCc1cc(OC)c(OC)cc1-2.[Cl-] | > 250 µg/mL | 70 to 100% | > 250 µg/mL | > 250 µg/mL | pEC50 [2]: 6.52; fold change (FC) (IEC-6): 1.01
COc1cc2c(cc1OC)-c1c(C(=O)NC3CC3)c3ccc(OC)c(OC)c3c(=O)n1CC2 | > 250 µg/mL | 70 to 100% | > 250 µg/mL | > 250 µg/mL | pEC50 [2]: 6.00; fold change (FC) (IEC-6): 1.36
CCCC(=O)c1c2[n+](cc3c(OC)c(OC)ccc13)CCc1cc(OC)c(OC)cc1-2.[Cl-] | > 250 µg/mL | 70 to 100% | > 250 µg/mL | 250 µg/mL | pEC50 [2]: 6.47; fold change (FC) (IEC-6): 1.59
CCCCCNCc1c2n(c(=O)c3c(OC)c(OC)ccc13)CCc1cc(OC)c(OC)cc1-2 | > 250 µg/mL | 70 to 100% | > 250 µg/mL | > 250 µg/mL | 
CCCCCC(=O)c1c2[n+](cc3c(OC)c(OC)ccc13)CCc1cc(OC)c(OC)cc1-2.[Cl-] | > 250 µg/mL | 70 to 100% | 250 µg/mL | 62.5 µg/mL | 
COc1cc2c(cc1OC)-c1c(C=O)c3ccc(OC)c(O)c3c(=O)n1CC2 | > 250 µg/mL | 70 to 100% | > 250 µg/mL | > 250 µg/mL | 
CCCCCCNCc1c2n(c(=O)c3c(OC)c(OC)ccc13)CCc1cc(OC)c(OC)cc1-2 | > 250 µg/mL | 70 to 100% | > 250 µg/mL | 250 µg/mL (≈ 520 µM) | 
CCCCCCCCNCc1c2n(c(=O)c3c(OC)c(OC)ccc13)CCc1cc(OC)c(OC)cc1-2 | 250 µg/mL (≈ 491 µM) | 70 to 100% | > 250 µg/mL | 31.2 µg/mL (≈ 61.4 µM) | 
CCCCCCCCCNCc1c2n(c(=O)c3c(OC)c(OC)ccc13)CCc1cc(OC)c(OC)cc1-2 | 62.5 µg/mL (≈ 120 µM) | 70 to 100% | > 250 µg/mL | 15.6 µg/mL (≈ 29.9 µM) | 

From ChEMBL document CHEMBL4219240, “Syntheses and structure-activity relationships on antibacterial and anti-ulcerative colitis properties of quaternary 13-substituted palmatines and 8-oxo-13-substituted dihydropalmatines” (Bioorg Med Chem, 2018)
